M4 PAM – positive allosteric modulators of human muscarinic M4 receptor. P08173. CHO-K1 hM4/Gqi5, Fluo-8 calcium fluorescence, ACh EC20; 0% = ACh EC20, 100% = maximal ACh. activation, % at 3 µM. 360,000 tested, 0.4% active;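 active = activation above its plate's cutoff, the mean activation of sample wells plus 3 SD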
Target sequence (P08173 whole entry, looked up): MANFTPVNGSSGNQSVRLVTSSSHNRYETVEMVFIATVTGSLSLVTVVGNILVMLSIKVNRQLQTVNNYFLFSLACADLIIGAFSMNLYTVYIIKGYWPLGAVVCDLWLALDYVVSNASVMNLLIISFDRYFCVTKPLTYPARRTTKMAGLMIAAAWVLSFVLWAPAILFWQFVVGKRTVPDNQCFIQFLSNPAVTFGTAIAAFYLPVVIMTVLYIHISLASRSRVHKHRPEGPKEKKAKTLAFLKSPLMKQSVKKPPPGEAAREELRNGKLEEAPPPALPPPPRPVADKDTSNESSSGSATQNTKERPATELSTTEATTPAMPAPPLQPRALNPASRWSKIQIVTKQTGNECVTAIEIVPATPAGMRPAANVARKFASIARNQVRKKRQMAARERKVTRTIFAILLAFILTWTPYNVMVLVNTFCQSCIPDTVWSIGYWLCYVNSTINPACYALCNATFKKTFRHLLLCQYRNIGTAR
M4 antag – blocks acetylcholine activation of human M4 receptor; P08173; CHO-hM4 cells, ACh EC80, Fluo-8 calcium fluorescence; inhibition, % at 3 µM; 360,000 tested, 0.73% active;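 active = inhibition above its plate's cutoff, the mean inhibition of sample wells plus 3 SD, cut at about 27% in these data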
M5 antag – antagonists of human muscarinic M5 receptor (CHRM5); P08912; CHO-hM5 cells, Fluo-8 calcium fluorescence, ACh EC80; inhibition, % at 3 µM; 360,000 tested, 0.59% active;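 active = inhibition above a per-plate cutoff, the mean of that plate's test compounds plus 3 SD, cut at about 27% in these data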
M4 ag – agonists of human muscarinic M4 receptor (CHRM4) | P08173 | CHO-K1 hM4/Gqi5, Fluo-8 calcium fluorescence; vehicle 0%, full acetylcholine response 100% | activation, % at 3 µM | 360,000 tested, 0.14% active;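 active = activation above the run mean over all test wells plus 3 SD, cut at about 32% in these data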;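 note: peak over basal fluorescence ratio per well then scaled between controls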
CHRM5 PAM – CHRM5 positive allosteric modulation; P08912; CHO-K1 hM5, Fluo-8 calcium, ACh EC20 PAM; 0% = ACh EC20, 100% = ACh EC100; activation, % at 3 µM; 360,000 tested, 0.3% active;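 active = activation above the run cutoff, the mean activation of all test compounds plus 3 SD, cut at about 18% in these data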
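System – CHO-K1 hM5 cells · Compound – 3 µM, single dose · Incubation – compound preincubation 140 s before EC20 acetylcholine addition · Technique – Fluo-8 calcium fluorescence · Measure – Max/basal fluorescence ratio as % of EC20–EC100 ACh window · Benchmarks – low control EC20 acetylcholine (0%), high control EC100 acetylcholine (100%) · Replication – singlicate, one well per test compound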
CHRM5 agonist – CHRM5 agonism in calcium assay. P08912. CHO-K1 hM5 cells, Fluo-8 calcium fluorescence; 0% DMSO wells, 100% maximal acetylcholine response. activation, % at 3 µM. 360,000 tested, 0.19% active. AID 624037;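 active = activation above the run's mean over test compounds plus 3 SD, cut at about 23% in these data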;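 note: signal is peak over basal fluorescence ratio across the kinetic read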
Numbers stand for hits; n = inactive. Hits are enriched below; roughly 1.9% of the tested compounds scored in any of these assays.

SMILES	M4 PAM	M4 antag	M5 antag	M4 ag	CHRM5 PAM	CHRM5 agonist
C=CCNC(=O)c1cnn(-c2ccccc2)c1-c1ccccc1	n	n	n	n	n	n
Cc1cc(C)nc(/N=C(\N)Nc2ccc(-c3ccccc3)cc2)n1	n	29	n	68	n	28
O=C(NCc1ccccc1)C(CCc1ccccc1)n1c(=O)c(-c2ccccc2)nc2ccccc21 (stereo unspecified)	n	n	n	n	20.0	n
Cc1cc(C)c(OCCCCN2CCNCC2)c(C)c1	n	30	n	n	n	n
Cc1ccc(N=N/C(=C\O)C(=O)c2ccc(Cl)cc2)cc1	n	n	n	n	n	n
Cc1cc(/C=N/n2cnnc2)c(C)n1-c1ccc(OCc2ccccc2F)cc1	n	30.7	29.3	n	n	n
Cc1ccc(CC2SC(N)=NC2=O)cc1 (stereo unspecified)	20	n	n	n	n	n
Cc1nc(-c2ccc(F)cc2)c(CC(=O)N2CCN(S(=O)(=O)c3cccc(F)c3)CC2)s1	n	n	n	n	n	n
O=c1c(-c2ccco2)[n+]([O-])c2ccccc2n1OCc1c(F)cccc1F	n	n	n	n	19	n
CN1C(=O)c2c(C(=O)Nc3ccc(Oc4ccncc4)cc3)[nH]c(-c3ccccc3)c2C1=O	n	n	n	n	n	n
CN(C)c1ccc(/C=C(/C#N)C(=O)NCc2ccccc2)o1	n	n	n	n	n	25.1
O=C(NN1C(=O)/C(=C/c2ccc(O)c(O)c2)SC1=S)c1ccccc1	n	n	n	n	n	40.4
Cc1cc(Cl)cc(Cl)c1OCC(=O)NCc1ccco1	n	n	n	n	21.6	n
COc1ccc(C(=O)Nc2cc(OC)c(Cl)cc2OC)cc1	n	n	n	n	n	n
COc1ccc(C(=O)Nc2c(N)nc(SCC(=O)Nc3ccc(NC(C)=O)cc3)[nH]c2=O)cc1	n	n	n	n	n	n
COc1ccc(C2C(C(=O)NCc3ccco3)CCC(=O)N2c2ccc(OC)cc2)cc1 (stereo unspecified)	n	n	n	n	46	n
Cn1c(=O)c2cc(NC(=S)NC3CCCCC3)ccc2n1-c1ccccc1	n	n	n	n	n	n
CCOc1ccc(-n2cnc3sc(C)c(C)c3c2=O)cc1	n	n	n	n	n	n
CCCC1N2CC3([N+](=O)[O-])CN1CC([N+](=O)[O-])(C2)C3(C)C (stereo unspecified)	20	n	n	n	n	n
CCOC(=O)C1=C[C@@H](c2ccccc2)N(S(=O)(=O)c2ccc(C)cc2)[C@H]1c1ccccc1Cl	n	n	n	n	n	n
CC(=O)Nc1ccc(S(=O)(=O)CCC#N)cc1	n	n	n	n	40	n
Cc1ccc(F)cc1NC(=O)CCc1c(C)[nH]c(=O)c(C#N)c1C	n	n	n	n	n	n
CC(Sc1nc(N)cc(=O)[nH]1)C(=O)N1CCOCC1 (stereo unspecified)	n	n	n	n	n	n
O=C(NCc1ccco1)c1cccc2c1C(=O)c1ccc(N3CCCC3)cc1S2(=O)=O	n	n	n	40	n	n
CCOC(=O)C1(C)CCCN1C(=O)c1cncc(Br)c1 (stereo unspecified)	n	n	n	n	n	n
SMILES	M4 PAM	M4 antag	M5 antag	M4 ag	CHRM5 PAM	CHRM5 agonist
COc1ccc(-c2c(-c3ccccc3OC)sc3ccccc23)cc1C=O	n	n	n	n	n	n
COc1ccc(NC(=O)C2c3ccccc3OCC(=O)N2C2CC2)cc1 (stereo unspecified)	n	n	n	n	n	n
COc1ccc(C(=O)/C=C2\C(=O)Nc3ccc(Br)cc32)cc1	n	26.6	n	n	n	n
COc1cc(OC)cc(OC2(C)CCN(Cc3ccc(OC(C)C)cc3)C2)c1 (stereo unspecified)	n	53	n	n	n	n
On1ccccc1=S	n	31.0	n	n	n	n
Cc1c(N2C(=O)/C(=C/c3ccc(N(C)C)cc3)N(C)C2=S)c(=O)n(-c2ccccc2)n1C	n	n	n	n	n	33.6
CC(=O)OC(C[N+]1(C)CCCCCC1)c1ccccc1 (stereo unspecified)	n	37	28	n	n	n

Screening data deposited in PubChem by The Scripps Research Institute Molecular Screening Center.
